ChEMBL document CHEMBL1155286, “Second generation of 2H-benzimidazole 1,3-dioxide derivatives as anti-trypanosomatid agents: synthesis, biological evaluation, and mode of action studies” (Eur J Med Chem, 2009)
Activity calls are given as the source filed them. The rule behind the calls is not given here.

Columns and labels:
Trypanosoma cruzi [1] = experiment: Antitrypanosomal activity against Trypanosoma cruzi CL Brener trypomastigotes infected in Vero cells assessed as parasite lysis at 10 uM after 22 hrs relative to untreated control; assay type: functional
Summary of the method: (§1)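 Cell-culture trypomastigotes released from infected Vero cells (37 °C, 5% CO2, 5–7 days), collected by centrifugation and allowed 4 h at 37 °C to swim off. Supernatant parasites exposed to 10.0–50.0 μM for 2–26 h; lysis counted in a Neubauer chamber relative to untreated parasites; three independent experiments.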

Trypanosoma cruzi [2] = experiment: Antitrypanosomal activity against Trypanosoma cruzi CL Brener trypomastigotes infected in Vero cells assessed as parasite lysis at 50 uM after 2 hrs relative to untreated control; assay type: functional; summary of the method: as §1
Trypanosoma cruzi [3] = experiment: Reduction of end products excretion levels in Trypanosoma cruzi Y epimastigotes after 2 days by [1H]NMR method; assay type: functional, organism-based
Summary of the method: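 Y-strain epimastigotes treated 2 days with 5 μM compound; culture centrifuged 1500 g, 10 min, 4 °C, parasite-free supernatant stored at −20 °C. Supernatant plus DMF internal standard and D2O run by 1H NMR with water suppression; metabolite peaks confirmed by spiking and standards, compared to untreated and parasite-free medium.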

Trypanosoma cruzi [4] = experiment: Antitrypanosomal activity against Trypanosoma cruzi CL Brener trypomastigotes infected in Vero cells assessed as parasite lysis at 5 uM after 22 hrs relative to untreated control; assay type: functional
Trypanosoma cruzi [5] = experiment: Antitrypanosomal activity against Trypanosoma cruzi Colombiana assessed as parasitic cytotoxicity at 25 uM after 5 days by MTT assay; assay type: functional
Summary of the method: (§2)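 Single 25 μM dose for 5 days on exponential-phase epimastigotes in BHI-Tryptose + 5% FBS, 24-well plates; MTT 0.4 mg/mL, 3 h at 37 °C after PBS wash, formazan in DMSO, OD595. PCyt = [[…] (ODd − ODdm)/(ODc − ODcm)] × 100 with medium-only blanks, compound-in-medium blanks and growth controls; three independent experiments.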

Trypanosoma cruzi [6] = experiment: Antitrypanosomal activity against Trypanosoma cruzi CL Brener trypomastigotes infected in Vero cells assessed as parasite lysis at 10 uM after 26 hrs relative to untreated control; assay type: functional; summary of the method: as §1
Trypanosoma cruzi [7] = experiment: Antitrypanosomal activity against Trypanosoma cruzi CL Brener trypomastigotes infected in Vero cells assessed as parasite lysis at 25 uM after 19 hrs relative to untreated control; assay type: functional; summary of the method: as §1
Trypanosoma cruzi [8] = experiment: Antitrypanosomal activity against Trypanosoma cruzi CL Brener trypomastigotes infected in Vero cells assessed as parasite lysis at 10 uM after 3 hrs relative to untreated control; assay type: functional; summary of the method: as §1
Leishmania braziliensis = experiment: Antiparasitic activity against Leishmania braziliensis MHOM/BR/00/LTB300 after 5 days by MTT assay; assay type: functional; settings: MHOM/BR/00/LTB300, 120 h, read-out: ID50
Summary of the method: (§3)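 Epimastigotes (T. cruzi strains, BHI-Tryptose + 5% FBS, 28 °C) or L. braziliensis LTB300 promastigotes (axenic RPMI + 5% FBS, 28 °C) from exponential culture in 24-well plates; compounds from DMSO stock added for 5 days. Washed in PBS, 0.4 mg/mL MTT at 37 °C for 3 h, formazan dissolved in DMSO, OD595 read. Triplicate per concentration, six growth controls; 1.0–50.0 μM dose-response, ID50 = concentration reducing absorbance ratio to 50%; three independent experiments.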

Trypanosoma cruzi [9] = experiment: Antitrypanosomal activity against Trypanosoma cruzi CL Brener trypomastigotes infected in Vero cells assessed as parasite lysis at 10 uM after 2 hrs relative to untreated control; assay type: functional; summary of the method: as §1
Trypanosoma cruzi [10] = experiment: Antitrypanosomal activity against Trypanosoma cruzi Y epimastigotes after 5 days by MTT assay; assay type: functional; settings: 120 h, read-out: ID50; summary of the method: as §3
Trypanosoma cruzi [11] = experiment: Antitrypanosomal activity against Trypanosoma cruzi CL Brener trypomastigotes infected in Vero cells assessed as parasite lysis at 50 uM after 19 hrs relative to untreated control; assay type: functional; summary of the method: as §1
Trypanosoma cruzi [12] = experiment: Antitrypanosomal activity against Trypanosoma cruzi CL Brener epimastigotes assessed as parasitic cytotoxicity at 25 uM after 5 days by MTT assay; assay type: functional; summary of the method: as §2
Trypanosoma cruzi [13] = experiment: Antitrypanosomal activity against Trypanosoma cruzi CL Brener epimastigotes after 5 days by MTT assay; assay type: functional; settings: 120 h, read-out: ID50; summary of the method: as §3
Trypanosoma cruzi [14] = experiment: Antitrypanosomal activity against Trypanosoma cruzi Tulahuen 2 epimastigotes assessed as inhibition of parasite growth after 5 days; assay type: functional; settings: Trypanosoma cruzi, Tulahuen 2, 120 h; read-out: ID50 (the source's name)
Summary of the method: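 Stationary-phase (10-day) Tulahuen 2 epimastigotes inoculated at 1×10^6 cells/mL in BHI-Tryptose + 5% FBS, 28 °C, drug added from DMSO stock (final DMSO ≤0.4%; control 0.4% DMSO). Growth followed as A600; inhibition from day-5 vs day-0 absorbance relative to control. ID50 = concentration reducing absorbance ratio to 50%; three independent experiments.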

- IC50 (Trypanosoma cruzi [10]): 6 µM
- IC50 (Trypanosoma cruzi [13]): 8.5 µM
- IC50 (Trypanosoma cruzi [14]): 3.4 µM
SMILES: CC1(C)[N+]([O-])=c2ccc(/C=C/c3ccccc3)cc2=[N+]1[O-]
- Activity (Trypanosoma cruzi [1]): 84%
- Activity (Trypanosoma cruzi [2]): 32%
- Activity (Trypanosoma cruzi [3]): Active
- Activity (Trypanosoma cruzi [4]): 31%
- Activity (Trypanosoma cruzi [5]): 92.3%
- Activity (Trypanosoma cruzi [6]): 100%
- Activity (Trypanosoma cruzi [7]): 64%
- Activity (Trypanosoma cruzi [8]): 32%
- IC50 (Leishmania braziliensis): 3.5 µM
- Activity (Trypanosoma cruzi [9]): 3%
- Activity (Trypanosoma cruzi [11]): 100%
- Activity (Trypanosoma cruzi [12]): 78.4%
